According to ChEMBL document CHEMBL3860041, “Synthesis, biological evaluation and molecular modeling study of some new methoxylated 2-benzylthio-quinazoline-4(3H)-ones as nonclassical antifolates” (Bioorg Med Chem Lett, 2016):

Assays:
Assay type in all cases: functional
[1] = Growth inhibition of human SK-MEL-2 cells at 10 uM after 48 hrs by SRB assay relative to control; settings: SK-MEL-2, 48 h, read-out: GI
Procedure, shortened: (§1)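 Primary screen across the full NCI 60 human tumour cell line panel, which covers nine tumour subpanels. A single dose of 10 μM was applied to each line, and growth was recorded for each cell line.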

[2] = Growth inhibition of human RXF393 cells at 10 uM after 48 hrs by SRB assay relative to control; settings: RXF 393, 48 h, read-out: GI
Procedure, shortened: (§2)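 NCI 60-cell-line panel, nine tumor subpanels; compounds tested at a single dose of 10 μM in the primary screen.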

[3] = Growth inhibition of human SF268 cells at 10 uM after 48 hrs by SRB assay relative to control; settings: SF-268, 48 h, read-out: GI; procedure, shortened: as §2
[4] = Growth inhibition of human BT549 cells at 10 uM after 48 hrs by SRB assay relative to control; settings: BT-549, 48 h, read-out: GI; procedure, shortened: as §2
[5] = Growth inhibition of human K562 cells at 10 uM after 48 hrs by SRB assay relative to control; settings: K562, 48 h, read-out: GI; procedure, shortened: as §2
[6] = Growth inhibition of human MOLT4 cells at 10 uM after 48 hrs by SRB assay relative to control; settings: MOLT-4, 48 h, read-out: GI; procedure, shortened: as §2
[7] = Growth inhibition of human T47D cells at 10 uM after 48 hrs by SRB assay relative to control; settings: read-out: GI; procedure, shortened: as §1
[8] = Growth inhibition of human HL-60(TB) cells at 10 uM after 48 hrs by SRB assay relative to control; settings: HL-60, 48 h, read-out: GI
Procedure, shortened: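 NCI disease-oriented human tumour cell line screen: primary single-dose assay at 10 μM across the full 60-cell-line panel spanning nine tumour subpanels.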

[9] = Growth inhibition of human LOXIMVI cells at 10 uM after 48 hrs by SRB assay relative to control; settings: LOX IMVI, read-out: GI; procedure, shortened: as §2
[10] = Growth inhibition of human UO31 cells at 10 uM after 48 hrs by SRB assay relative to control; settings: UO-31, 48 h, read-out: GI; procedure, shortened: as §1
[11] = Growth inhibition of human colon cancer cells after 48 hrs by SRB assay; settings: Cancer cell lines
Procedure, shortened: (§3)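 Follow-up NCI panel testing over a 5-log dose range for each cell line. GI50, TGI and LC50 were monitored, with 5-fluorouracil run as the positive control. Values are grouped by tumour subpanel.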

[12] = Growth inhibition of human SK-MEL-5 cells at 10 uM after 48 hrs by SRB assay relative to control; settings: SK-MEL-5, 48 h, read-out: GI; procedure, shortened: as §1
[13] = Growth inhibition of human NCI/ADR-RES cells at 10 uM after 48 hrs by SRB assay relative to control; settings: read-out: GI; procedure, shortened: as §2
[14] = Growth inhibition of human CNS cancer cells after 48 hrs by SRB assay; settings: Cancer cell lines
Procedure, shortened: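 Five-log dose range against NCI tumor cell lines, monitoring GI50, TGI and LC50 for each cell line; MG-MID values derived across the panel; 5-fluorouracil positive control.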

[15] = Growth inhibition of human ACHN cells at 10 uM after 48 hrs by SRB assay relative to control; settings: read-out: GI; procedure, shortened: as §2
[16] = Growth inhibition of human NCI-H23 cells at 10 uM after 48 hrs by SRB assay relative to control; settings: NCI-H23, 48 h, read-out: GI; procedure, shortened: as §2
[17] = tested on: Cancer cell lines; assay: Potency index, ratio of 5-fluorouracil GI50 to compound GI50 for human CNS cancer cells
Procedure, shortened: (§4)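 GI50 for each cell line came from NCI panel testing over a 5-log dose range, with 5-fluorouracil tested alongside as the reference drug. The index relates the 5-fluorouracil GI50 to the compound GI50 within each tumour subpanel.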

[18] = Growth inhibition of human HOP62 cells at 10 uM after 48 hrs by SRB assay relative to control; settings: HOP-62, 48 h, read-out: GI; procedure, shortened: as §2
[19] = tested on: Leukemia cell; assay: Potency index, ratio of 5-fluorouracil GI50 to compound GI50 for human leukemia cells; procedure, shortened: as §4
[20] = Growth inhibition of human SKOV3 cells at 10 uM after 48 hrs by SRB assay relative to control; settings: SK-OV-3, 48 h, read-out: GI; procedure, shortened: as §1
[21] = Growth inhibition of human OVCAR4 cells at 10 uM after 48 hrs by SRB assay relative to control; settings: OVCAR-4, 48 h, read-out: GI; procedure, shortened: as §2
[22] = Growth inhibition of human OVCAR5 cells at 10 uM after 48 hrs by SRB assay relative to control; settings: OVCAR-5, 48 h, read-out: GI; procedure, shortened: as §2
[23] = Growth inhibition of human SNB75 cells at 10 uM after 48 hrs by SRB assay relative to control; settings: SNB-75, 48 h, read-out: GI; procedure, shortened: as §1
[24] = Growth inhibition of human 786-0 cells at 10 uM after 48 hrs by SRB assay relative to control; settings: 786-0, 48 h, read-out: GI; procedure, shortened: as §2
[25] = Growth inhibition of human SR cells at 10 uM after 48 hrs by SRB assay relative to control; settings: read-out: GI; procedure, shortened: as §1
[26] = Growth inhibition of human MALME-3M cells at 10 uM after 48 hrs by SRB assay relative to control; settings: read-out: GI; procedure, shortened: as §2
[27] = Growth inhibition of human COLO205 cells at 10 uM after 48 hrs by SRB assay relative to control; settings: COLO 205, 48 h, read-out: GI; procedure, shortened: as §2
[28] = Growth inhibition of human SN12C cells at 10 uM after 48 hrs by SRB assay relative to control; settings: read-out: GI; procedure, shortened: as §1
[29] = Growth inhibition of human Hs 578T cells at 10 uM after 48 hrs by SRB assay relative to control; settings: read-out: GI; procedure, shortened: as §2
[30] = Growth inhibition of human MDA-MB-468 cells at 10 uM after 48 hrs by SRB assay relative to control; settings: MDA-MB-468, 48 h, read-out: GI; procedure, shortened: as §2
[31] = Growth inhibition of human non-small cell lung cancer cells after 48 hrs by SRB assay; settings: Cancer cell lines; procedure, shortened: as §3
[32] = Growth inhibition of human ovarian cancer cells after 48 hrs by SRB assay; settings: Cancer cell lines; procedure, shortened: as §3
[33] = Growth inhibition of human A498 cells at 10 uM after 48 hrs by SRB assay relative to control; settings: A498, 48 h, read-out: GI; procedure, shortened: as §2
[34] = Growth inhibition of human HCT116 cells at 10 uM after 48 hrs by SRB assay relative to control; settings: HCT-116, 48 h, read-out: GI; procedure, shortened: as §2
[35] = Growth inhibition of human UACC257 cells at 10 uM after 48 hrs by SRB assay relative to control; settings: UACC-257, 48 h, read-out: GI; procedure, shortened: as §1
[36] = Growth inhibition of human A549 cells at 10 uM after 48 hrs by SRB assay relative to control; settings: A549, 48 h, read-out: GI; procedure, shortened: as §2

COc1ccc(-n2c(SCc3cc(OC)c(OC)c(OC)c3)nc3ccc(C)cc3c2=O)cc1
inhibition of growth at 10 µM [1]: 35.3%
inhibition of growth at 10 µM [2]: 47.2%
inhibition of growth at 10 µM [3]: 19.4%
inhibition of growth at 10 µM [4]: 28.6%
inhibition of growth at 10 µM [5]: 83.1%
inhibition of growth at 10 µM [6]: 44%
inhibition of growth at 10 µM [7]: 32.2%
inhibition of growth at 10 µM [8]: 68.9%
inhibition of growth at 10 µM [9]: 37%
inhibition of growth at 10 µM [10]: 52.8%
GI50 [11]: 18.2 µM
LC50 [11]: > 100 µM
TGI [11]: > 100 µM
inhibition of growth at 10 µM [12]: 45.2%
inhibition of growth at 10 µM [13]: 54.2%
GI50 [14]: 30.9 µM
LC50 (lethal concentration, 50% net cell kill) [14]: > 100 µM
TGI [14]: > 100 µM
inhibition of growth at 10 µM [15]: 33.3%
inhibition of growth at 10 µM [16]: 30.1%
RatioGI50 [17]: 2 - 10
inhibition of growth at 10 µM [18]: 34.8%
RatioGI50 [19]: 2 - 10
inhibition of growth at 10 µM [20]: 26.3%
inhibition of growth at 10 µM [21]: 32.8%
inhibition of growth at 10 µM [22]: 19.4%
inhibition of growth at 10 µM [23]: 55.6%
inhibition of growth at 10 µM [24]: 15.9%
inhibition of growth at 10 µM [25]: 77%
inhibition of growth at 10 µM [26]: 40.4%
inhibition of growth at 10 µM [27]: 67.3%
inhibition of growth at 10 µM [28]: 17.8%
inhibition of growth at 10 µM [29]: 22.3%
inhibition of growth at 10 µM [30]: 53.2%
GI50 [31]: 34.5 µM
LC50 (concentration killing 50% of cells) [31]: > 100 µM
TGI [31]: > 100 µM
GI50 [32]: 46.9 µM
LC50 (50% lethal concentration) [32]: > 100 µM
inhibition of growth at 10 µM [33]: 62%
inhibition of growth at 10 µM [34]: 65.1%
inhibition of growth at 10 µM [35]: 22.7%
inhibition of growth at 10 µM [36]: 49%

COc1ccc(CSc2nc3cc(OC)c(OC)cc3c(=O)n2-c2ccc(OC)cc2OC)cc1
inhibition of growth at 10 µM [1]: < 10%
inhibition of growth at 10 µM [2]: 24.5%
inhibition of growth at 10 µM [3]: 13.7%
inhibition of growth at 10 µM [4]: < 10%
inhibition of growth at 10 µM [5]: 12.9%
inhibition of growth at 10 µM [6]: 20.6%
inhibition of growth at 10 µM [7]: 24.4%
inhibition of growth at 10 µM [8]: < 10%
inhibition of growth at 10 µM [9]: 16.6%
inhibition of growth at 10 µM [10]: 44.6%
inhibition of growth at 10 µM [12]: 19.5%
inhibition of growth at 10 µM [13]: 20.5%
inhibition of growth at 10 µM [15]: < 10%
inhibition of growth at 10 µM [16]: 21.7%
inhibition of growth at 10 µM [18]: < 10%
inhibition of growth at 10 µM [20]: < 10%
inhibition of growth at 10 µM [21]: 16.8%
inhibition of growth at 10 µM [22]: < 10%
inhibition of growth at 10 µM [23]: < 10%
inhibition of growth at 10 µM [24]: < 10%
inhibition of growth at 10 µM [25]: 40.6%
inhibition of growth at 10 µM [26]: 17.4%
inhibition of growth at 10 µM [27]: < 10%
inhibition of growth at 10 µM [28]: < 10%
inhibition of growth at 10 µM [29]: 13.3%
inhibition of growth at 10 µM [30]: 25.7%
inhibition of growth at 10 µM [33]: 41.4%
inhibition of growth at 10 µM [34]: 37.2%
inhibition of growth at 10 µM [35]: < 10%
inhibition of growth at 10 µM [36]: 19.2%
